According to the EternaBench riboswitch data:

Legend:
MS2 coat protein [1] = test: apparent Kd, MS2 coat protein; higher = weaker binding; RNA-MaP array; tryptophan 2.4 mM where present
How it was run: (§1)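 The apparent Kd comes from binding curves fitted cluster by cluster, filtered, and summarised as a median. Those curves followed SNAP-549-labelled MS2 coat protein from 0.7 or 1.5 nM, doubling to 3 µM, on Illumina sequencing-chip clusters where stalled E. coli RNA polymerase had transcribed the designs, without and then with constant ligand. The buffer was 100 mM Tris-HCl pH 7.5, 80 mM KCl, 4 mM MgCl2, BSA, DTT, yeast tRNA and Tween-20, and green signal was normalised to red-channel RNA signal and control-cluster median Fmax.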

MS2 coat protein [2] = test: apparent Kd, MS2 coat protein; higher = weaker binding; RNA-MaP array; theophylline 2 mM where present
How it was run: as §1

[3] = designed as: ON switch for tryptophan, no ligand
[4] = ligand present: tryptophan, designed as: ON switch for tryptophan
[5] = designed as: OFF switch for tryptophan, no ligand
[6] = ligand present: tryptophan, designed as: OFF switch for tryptophan
[7] = designed as: ON switch for theophylline, no ligand
[8] = ligand present: theophylline, designed as: ON switch for theophylline
[9] = designed as: OFF switch for theophylline, no ligand
[10] = ligand present: theophylline, designed as: OFF switch for theophylline

Sequence | apparent Kd (MS2 coat protein [2]; [7]) | apparent Kd (MS2 coat protein [2]; [8]) | apparent Kd (MS2 coat protein [2]; [9]) | apparent Kd (MS2 coat protein [2]; [10]) | also measured
AAAUAAUAUUAAUUAAUUAUAUUAUUCUGACGAGGACCGGUACGGCCGCCACUCGGCCCAUGGUACAUGAGGAUCACCCAUGUCU | – | – | – | – | apparent Kd (MS2 coat protein [1]; [3]): 17.6 nM; apparent Kd (MS2 coat protein [1]; [4]): 13.6 nM
AAGACCAGGAGGUGAUCCUAACUGGUCCAACGAGGACCGGUACGGCCGCCACUCGAAUAAACAUGAGGAUCACCCAUGUAAUAAU | – | – | – | – | apparent Kd (MS2 coat protein [1]; [3]): 98.1 nM; apparent Kd (MS2 coat protein [1]; [4]): 225 nM
AAUAAUAAGGCGGCCGCCACUACACAUGAGGAUCACCCAUGUCUCGCGGGCUUGCGUUGGGAUUGUAGGACCGGGCCAAUAAUAA | – | – | – | – | apparent Kd (MS2 coat protein [1]; [5]): 26.7 nM; apparent Kd (MS2 coat protein [1]; [6]): 20.3 nM
AAUGUAUGGCACAUGAGGAUCACCCAUGUGCGAGGACCGGUACGGCCGCCACUCGGUCCUGGGAACUUAUUACUAUACAUUAAUG | – | – | – | – | apparent Kd (MS2 coat protein [1]; [5]): 11.9 nM; apparent Kd (MS2 coat protein [1]; [6]): 23.3 nM
AAUGUAUUCCACAUGAGGAUCACCCAUGUGCGAGGACCGGUACGGCCGCCACUCGGUGUUGGGAUCUGUUCUGAAUACAUUAAUG | – | – | – | – | apparent Kd (MS2 coat protein [1]; [5]): 29 nM; apparent Kd (MS2 coat protein [1]; [6]): 114 nM
ACACCAUACAUGAGGAUCACCCAUGUUACACGAGGACCGGUACGGCCGCCACUCGAAUUCAGGAAACCUCGGAUAAUAUUGUGAA | – | – | – | – | apparent Kd (MS2 coat protein [1]; [3]): 25.9 nM; apparent Kd (MS2 coat protein [1]; [4]): 33.2 nM
ACAUGAGCAUCAGCCAUGUGUAUGACAUGACGAGGACCGGUACGGCCGCCACUCGACAUGAGGAUCACCCAUGUUGAGGAUCACA | – | – | – | – | apparent Kd (MS2 coat protein [1]; [5]): 10.9 nM; apparent Kd (MS2 coat protein [1]; [6]): 14.7 nM
AGUACUCGAACGGAUACCAGCCGGACAUGAGGAUCACCCAUGUCCUACCAUGUUUCGGUUGGCCCUUGGCAGCCGUUCGUGUACA | 425 nM | 30.4 nM | – | – | –
AGUGUUAUAACUGAUACCAGACCUUUGCUUAUACAUGAGGAUCACCCAUGUAAAAUGGCGGUCCCUUGGCAGCAGAGAAUACGCA | 68 nM | 13.2 nM | – | – | –
AUACACCUCGUCCAGGCAAUCUUUAGUGAUACCAGCUAACUCCGUGGCCCUUGGCAGCACAUGAGGAUCACCCAUGUGCGACAUC | – | – | 11.1 nM | 11.8 nM | –
AUCGUACCUGAUGAUACCAGCAUGUGAUCGUAACAUGAGGAUCACCCAUGUAAUCAGUGAUGCCCUUGGCAGCAUGAUCGGUACA | 97.7 nM | 20.5 nM | – | – | –
AUCGUACCUGAUGAUACCAGCAUGUGCUCGUAACAUGAGGAUCACCCAUGUGAUCAGUGAUGCCCUUGGCAGCAUGAUCGGUGCA | 169 nM | 19.3 nM | – | – | –
AUCGUACCUGGUGAUACCAGCAAUUGCUCGUGACAUGAGGAUCACCCAUGUGACCAGUGAUGCCCUUGGCAGCAUGGUCGGUGCA | 68.7 nM | 27.2 nM | – | – | –
AUUGGGUUAUCAGAUACCAGACUAUUCUAGACAUGAGGAUCACCCAUGUAUUGGGUUUUCGUCCCUUGGCAGCUGUUAAGUUUAA | 167 nM | 113 nM | – | – | –
CAAACAUGAGGAUCACCCAUGUAAUCAGAUACCAGUGACGAAAGUCACCCUUGGCAGCUGAGUACAUUAGUUCUAAGGUGUUUGA | – | – | 44.6 nM | 50.2 nM | –
GCACCAGGUACGGAUACCAGCUAUAGGUACAUGUCAGGACAUGAGGAUCACCCAUGUGGUAGCCCUUGGCAGCUGUACCUGGUGC | – | – | 17.4 nM | 27.2 nM | –
GGUGUAUCCAUCGAUACCAGCCACCACCGAUAGACCACAUGAGGAUCACCCAUGUUGGGUGGCCCUUGGCAGCGGUGGCUGUGCC | 317 nM | 172 nM | – | – | –
GUCAGUAGAACAGAUACCAGUCAAAGGCUGUGAUCUCAUAACAUGAGGAUCACCCAUGUUGACCCUUGGCAGCUGUGGGCGAGGG | – | – | 45.2 nM | 391 nM | –
UACAUGAGGAUCACCCAUGUAUACAUGGAUACCAGCGACAAUGGGCGCCCUUGGCAGCUAGUGGAUGGAGGGUGGCCACAGUACU | – | – | 70.2 nM | 71.8 nM | –
UACAUGAGGAUCACCCAUGUAUGAAUAGAUACCAGCGAAAAUAAGCGCCCUUGGCAGCUAGUGAAUAAAGGGUGGGUAAAAUAAU | – | – | 9.18 nM | 19.9 nM | –

Sequence | apparent Kd (MS2 coat protein [2]; [7]) | apparent Kd (MS2 coat protein [2]; [8]) | apparent Kd (MS2 coat protein [2]; [9]) | apparent Kd (MS2 coat protein [2]; [10]) | also measured
UACAUGAGGAUCACCCAUGUGGCGGAUGAUACCAGUAUGGUGACAUACCCUUGGCAGCAUGCUAUGAGGAUCACCCAUGUGUGCA | – | – | 85.3 nM | 166 nM | –
UAUAUGGUGAUGGAUACCAGCAGAGAAAACGUUUAUCCUAACAUGAGGAUCACCCAUGUAUGCCCUUGGCAGCUGUUGUUAUAUA | – | – | 37.9 nM | 29.7 nM | –
UAUUUUGGGCGCGAGCCCGGGAUAAUUGAUACCAGUGAAGAAGAGCGCCCUUGGCAGCGAAUCCUAACAUGAGGAUCACCCAUGU | 47.5 nM | 60 nM | – | – | –
UCGUCCUCCGCAAGGAGGAGGAGUUGCGAUACCAGCACGGUAACGUGCCCUUGGCAGCGCACAUGAGGAUCACCCAUGUGGUGUU | – | – | 214 nM | 489 nM | –
UCUUUCUUUGUAGAUACCAGCAUGUUAAGUUUCUUUUGACAUGAGGAUCACCCAUGUACAUGCCCUUGGCAGCUACAUUUUCUUU | 15.2 nM | 16.5 nM | – | – | –
UGACAUUGCUGCGAUACCAGACAUGAGGAUCACCCAUGUACCAAGAAAACGUACAUAAAUGUCCCUUGGCAGCGCAGCAAUGUCU | – | – | 524 nM | 1360 nM | –
UGACAUUGCUGCGAUACCAGACAUGAGGAUCACCCAUGUACCAAGGUACGAAAAUAACAUGUCCCUUGGCAGCGCAGCAAUGUCU | – | – | 12.6 nM | 254 nM | –
UGGUUUGUGAUGGAUACCAGCAGAGAAAACGUUUAUCCUAACAUGAGGAUCACCCAUGUAUGCCCUUGGCAGCUGUUGUGGGCUG | – | – | 36 nM | 38.9 nM | –
UGUAAAAUAACAGAUACCAGCGUGUUAUAAAACAUGAGGAUCACCCAUGUAGUGAUCAAGCGCCCUUGGCAGCUGGUAUUUUAUG | 160 nM | 129 nM | – | – | –
UGUAACAUGAGGAUCACCCAUGUGAGUGAUACCAGAUUAGUAUUAGUCCCUUGGCAGCACGUUGGGCGAGUGUAUAGUCUAUGCG | 147 nM | 113 nM | – | – | –
UGUAACAUGAGGAUCACCCAUGUGCACGAUACCAGCUUAUUGAUAGGCCCUUGGCAGCGUAUGCGGAAGCUGUAUAAUAUAUAUC | 11.3 nM | 12.7 nM | – | – | –
UGUUUGGUGCGCGAGUGUUGGAUGAUUGAUACCAGUGAAGAAGAGCGCCCUUGGCAGCGAAUCCUAACAUGAGGAUCACCCAUGU | 50.8 nM | 67.6 nM | – | – | –
UGUUUUAAAAGUGAUACCAGACAAACAUGAGGAUCACCCAUGUAACAUGAGAGAUAAUAAGUCCCUUGGCAGCACAUAAUUAGUA | 31.8 nM | 26.4 nM | – | – | –
UUAAGAGGCUAUCAAAUUUGAUUUUGUGAUACCAGAAUAAUUUUAUUCCCUUGGCAGCAUGACAUGAGGAUCACCCAUGUGUCUU | 35.4 nM | 30.2 nM | – | – | –
UUACAUGAGGAUCACCCAUGUCAUAACGAUACCAGAUAGUUAAUGAUCCCUUGGCAGCGUAAUACCUAGACAUUUAAGUCAUAGG | 56.2 nM | 19.6 nM | – | – | –
UUACGAGGCUAUCCACUUUGAUUUUGUGAUACCAGAAUAAUUUUAUUCCCUUGGCAGCAUGACAUGAGGAUCACCCAUGUGUCUU | 38 nM | 61.7 nM | – | – | –
UUUGAUAGGACAGAUACCAGCGUGUUGUAGAACAUGAGGAUCACCCAUGUAGUGAUCAAGCGCCCUUGGCAGCUGGUUUGUUAGG | 170 nM | 82.6 nM | – | – | –
UUUGCACAUGAGGAUCACCCAUGUACAGAUACCAGCCUCAUCUACGGCCCUUGGCAGCUGAGACAAUGGUGACAUGAUGGGCUUU | – | – | 12.1 nM | 32.6 nM | –
UUUGCACAUGAGGAUCACCCAUGUACAGAUACCAGCCUCAUCUACGGCCCUUGGCAGCUGAGACAAUGGUGACGUGACGGGCUUU | – | – | 11.7 nM | 28.2 nM | –
UUUUAAAGCAUGGCGUAUCGGAAAACCGAUACCAGUACAGAAAUGUACCCUUGGCAGCGGAAUUUUACAUGAGGAUCACCCAUGU | – | – | 13.1 nM | 43.4 nM | –
